Source: ChEMBL document CHEMBL1145797, “Synthesis and antitumor activity of novel O-carbamoylmethyloxime derivatives of radicicol” (J Med Chem, 2003)

Test system: 3Y1 cell line
Test: Concentration to inhibit growth of normal rat fibroblast cells (3Y1-B cells) after 72 h exposure
Type: functional, cell-based
Conditions: 3Y1, 72 h
Procedure, shortened: (§1)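 Cells precultured 24 h in DMEM with 10% fetal calf serum, then exposed to drug for 72 h. Viability read by MTT assay. IC50 taken as concentration giving 50% growth inhibition relative to control cultures.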
`C[C@@H]1C[C@H]2O[C@@H]2\C=C/C=C/C(=N\O)Cc2c(Cl)c(O)cc(O)c2C(=O)O1` gave an IC50 of 90 nM.
For `C[C@@H]1C[C@H]2O[C@@H]2\C=C/C=C/C(=N\OCC(=O)N(CCO)CCO)Cc2c(Cl)c(O)cc(O)c2C(=O)O1`, the IC50 was > 3000 nM.
Compound `COc1ccc(NC(=O)CO\N=C2/C=C/C=C\[C@H]3O[C@@H]3C[C@@H](C)OC(=O)c3c(O)cc(O)c(Cl)c3C2)cc1` has an IC50 of 100 nM.
Compound `C[C@@H]1C[C@H]2O[C@@H]2\C=C/C=C/C(=N\OCC(=O)NCC2CCCCC2)Cc2c(Cl)c(O)cc(O)c2C(=O)O1` has an IC50 of 180 nM.
In the case of `C[C@@H]1C[C@H]2O[C@@H]2\C=C/C=C/C(=N\OCC(=O)N2CCCCC2)Cc2c(Cl)c(O)cc(O)c2C(=O)O1`, the IC50 is reported as 8.3 nM.
For `C[C@@H]1C[C@H]2O[C@@H]2\C=C/C=C/C(=N\OCC(=O)N2CCC(C(N)=O)CC2)Cc2c(Cl)c(O)cc(O)c2C(=O)O1`, the IC50 was > 3000 nM.

Test system: not listed separately
Test: Concentration to inhibit growth of normal rat K-ras-transformed cells (KNRK 5.2 cells) after 72 hr exposure
Type: functional
Conditions: not given
Procedure, shortened: as §1
With `C[C@@H]1C[C@H]2O[C@@H]2\C=C/C=C/C(=N\O)Cc2c(Cl)c(O)cc(O)c2C(=O)O1` the IC50 was 39 nM.
With `C[C@@H]1C[C@H]2O[C@@H]2\C=C/C=C/C(=N\OCC(=O)N(CCO)CCO)Cc2c(Cl)c(O)cc(O)c2C(=O)O1` the IC50 was 2900 nM.
`COc1ccc(NC(=O)CO\N=C2/C=C/C=C\[C@H]3O[C@@H]3C[C@@H](C)OC(=O)c3c(O)cc(O)c(Cl)c3C2)cc1` gave an IC50 of 81 nM.
With `C[C@@H]1C[C@H]2O[C@@H]2\C=C/C=C/C(=N\OCC(=O)NCC2CCCCC2)Cc2c(Cl)c(O)cc(O)c2C(=O)O1` the IC50 was 140 nM.
In the case of `C[C@@H]1C[C@H]2O[C@@H]2\C=C/C=C/C(=N\OCC(=O)N2CCCCC2)Cc2c(Cl)c(O)cc(O)c2C(=O)O1`, the IC50 is reported as 14 nM.
For `C[C@@H]1C[C@H]2O[C@@H]2\C=C/C=C/C(=N\OCC(=O)N2CCC(C(N)=O)CC2)Cc2c(Cl)c(O)cc(O)c2C(=O)O1`, the IC50 was > 3000 nM.

Test system: not listed separately
Test: Percent depletion of Raf-1 protein expression after 40h exposure at 0.2 uM in KNRK5.2 cells
Type: functional, cell-based
Conditions: Rattus norvegicus
Procedure, shortened: (§2)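 KNRK5.2 cells exposed to 0.2 µM drug for 40 h, then lysed. Equal-protein lysates Western blotted in duplicate for Raf-1 (rabbit polyclonal), phospho-MAPK (phosphospecific antibody) and total Erk2 (monoclonal). Read-out is % inhibition of phospho-Erk2 formation or % Raf-1 depletion.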
For `C[C@@H]1C[C@H]2O[C@@H]2\C=C/C=C/C(=N\O)Cc2c(Cl)c(O)cc(O)c2C(=O)O1`, the Depletion was 29%.
Work on `C[C@@H]1C[C@H]2O[C@@H]2\C=C/C=C/C(=N\OCC(=O)N2CCCCC2)Cc2c(Cl)c(O)cc(O)c2C(=O)O1` yielded a Depletion of 74%.

Test system: not listed separately
Test: Inhibition of K-ras-induced MAPK phosphorylation in KNRK5.2 cells after 40h exposure at 0.2 uM
Type: functional
Conditions: Rattus norvegicus
Procedure, shortened: as §2
`C[C@@H]1C[C@H]2O[C@@H]2\C=C/C=C/C(=N\O)Cc2c(Cl)c(O)cc(O)c2C(=O)O1` gave an inhibition at 0.2 µM of 81%.
`C[C@@H]1C[C@H]2O[C@@H]2\C=C/C=C/C(=N\OCC(=O)N2CCCCC2)Cc2c(Cl)c(O)cc(O)c2C(=O)O1` showed an inhibition at 0.2 µM of 95%.

Test system: Mus musculus
Test: In vivo antitumor activity against BALB mice transplanted with human tumor (MX-1) Xenograft Model at a dose of 25 mg/kg by administering intravenously for 5 days and Mortality is calculated
Type: functional
Conditions: route intravenous
Procedure, shortened: (§3)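 Adult BALB/c nu/nu mice (n = 5) inoculated sc in the flank with human tumor cells: MX-1 on day -14, A431 on day -18. Drug dissolved in cremophor EL/N,N-dimethylacetamide/physiological saline (7.5:5:87.5) and given iv once daily on days 0-4. Animals monitored for lethal toxicity and body weight loss.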
`C[C@@H]1C[C@H]2O[C@@H]2\C=C/C=C/C(=N\OCC(=O)N2CCCCC2)Cc2c(Cl)c(O)cc(O)c2C(=O)O1` gave a Mortality of 0.

Test system: Mus musculus
Test: In vivo antitumor activity against BALB mice transplanted with human tumor (MX-1) Xenograft Model at a dose of 50 mg/kg by administering intravenously for 5 days and Mortality is calculated
Type: functional
Conditions: route intravenous
Procedure, shortened: as §3
`C[C@@H]1C[C@H]2O[C@@H]2\C=C/C=C/C(=N\OCC(=O)N2CCCCC2)Cc2c(Cl)c(O)cc(O)c2C(=O)O1` gave a Mortality of 0.

Test system: Mus musculus
Test: In vivo antitumor activity against BALB mice transplanted with human tumor (MX-1) using Xenograft Model at a dose of 100 mg/kg by administering intravenously for 5 days and mortality is calculated
Type: functional
Conditions: route intravenous
Procedure, shortened: as §3
`C[C@@H]1C[C@H]2O[C@@H]2\C=C/C=C/C(=N\O)Cc2c(Cl)c(O)cc(O)c2C(=O)O1` gave a Mortality of 0.

Species: Mus musculus
Test: Dose required to produce lethal toxicity was determined
Type: organism-based
Conditions: in vivo
Procedure, shortened: as §3
Compound `C[C@@H]1C[C@H]2O[C@@H]2\C=C/C=C/C(=N\OCC(=O)N2CCCCC2)Cc2c(Cl)c(O)cc(O)c2C(=O)O1` has a Lethal toxicity of 100 mg/kg.

Test system: Mus musculus
Test: In vivo antitumor activity against BALB mice transplanted with human tumor (A431) Xenograft Model at a dose of 50 mg/kg by administering intravenously for 5 days and Mortality is calculated
Type: functional
Conditions: route intravenous
Procedure, shortened: as §3
For `C[C@@H]1C[C@H]2O[C@@H]2\C=C/C=C/C(=N\OCC(=O)N2CCCCC2)Cc2c(Cl)c(O)cc(O)c2C(=O)O1`, the Mortality was 0.

Test system: Mus musculus
Test: In vivo antitumor activity against BALB mice transplanted with human tumor (A431) Xenograft Model at a dose of 25 mg/kg by administering intravenously for 5 days and T/C value was calculated on 7th day
Type: functional
Conditions: dose 50 mg/kg; route intravenous; in the assay text read “50 mg/kg” for “25 mg/kg”
Procedure, shortened: (§4)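 Adult BALB/c nu/nu mice (n = 5), tumor cells inoculated sc in the flank (MX-1 day -14, A431 day -18). Drug in cremophor EL/N,N-dimethylacetamide/saline (7.5:5:87.5), given iv daily days 0-4. Tumor volume = length × width²/2. T/C = mean V/V0 of treated over control. Mann–Whitney U test.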
`C[C@@H]1C[C@H]2O[C@@H]2\C=C/C=C/C(=N\OCC(=O)N2CCCCC2)Cc2c(Cl)c(O)cc(O)c2C(=O)O1` gave a T/C min of 0.44.

Test system: Mus musculus
Test: In vivo antitumor activity against BALB mice transplanted with human tumor (MX-1) using Xenograft Model at a dose of 100 mg/kg by administering intravenously for 5 days and T/C value is calculated on 14th day
Type: functional
Conditions: route intravenous
In the case of `C[C@@H]1C[C@H]2O[C@@H]2\C=C/C=C/C(=N\O)Cc2c(Cl)c(O)cc(O)c2C(=O)O1`, the T/C min is reported as 0.49.

Test system: Mus musculus
Test: In vivo antitumor activity against BALB mice transplanted with human tumor (MX-1) using Xenograft Model at a dose of 50 mg/kg by administering intravenously for 5 days and T/C value was calculated on 11th day
Type: functional
Conditions: route intravenous
Procedure, shortened: as §4
Compound `C[C@@H]1C[C@H]2O[C@@H]2\C=C/C=C/C(=N\OCC(=O)N2CCCCC2)Cc2c(Cl)c(O)cc(O)c2C(=O)O1` has a T/C min of 0.17.

Test system: Mus musculus
Test: In vivo antitumor activity against BALB mice transplanted with human tumor (MX1) Xenograft Model at a dose of 25 mg/kg by administering intravenously for 5 days and T/C value was calculated on 11th day
Type: functional
Conditions: route intravenous
Procedure, shortened: as §4
Work on `C[C@@H]1C[C@H]2O[C@@H]2\C=C/C=C/C(=N\OCC(=O)N2CCCCC2)Cc2c(Cl)c(O)cc(O)c2C(=O)O1` yielded a T/C min of 0.54.

Test system: NRK
Test: Concentration to inhibit growth of normal rat kidney epithelial cells (NRK cells) after 72 hr exposure
Type: functional, cell-based
Conditions: not given
Procedure, shortened: as §1
`C[C@@H]1C[C@H]2O[C@@H]2\C=C/C=C/C(=N\O)Cc2c(Cl)c(O)cc(O)c2C(=O)O1` gave an IC50 of 80 nM.
For `C[C@@H]1C[C@H]2O[C@@H]2\C=C/C=C/C(=N\OCC(=O)N(CCO)CCO)Cc2c(Cl)c(O)cc(O)c2C(=O)O1`, the IC50 was > 3000 nM.
In the case of `COc1ccc(NC(=O)CO\N=C2/C=C/C=C\[C@H]3O[C@@H]3C[C@@H](C)OC(=O)c3c(O)cc(O)c(Cl)c3C2)cc1`, the IC50 is reported as 260 nM.
In the case of `C[C@@H]1C[C@H]2O[C@@H]2\C=C/C=C/C(=N\OCC(=O)NCC2CCCCC2)Cc2c(Cl)c(O)cc(O)c2C(=O)O1`, the IC50 is reported as 210 nM.
`C[C@@H]1C[C@H]2O[C@@H]2\C=C/C=C/C(=N\OCC(=O)N2CCCCC2)Cc2c(Cl)c(O)cc(O)c2C(=O)O1` gave an IC50 of 18 nM.
With `C[C@@H]1C[C@H]2O[C@@H]2\C=C/C=C/C(=N\OCC(=O)N2CCC(C(N)=O)CC2)Cc2c(Cl)c(O)cc(O)c2C(=O)O1` the IC50 was > 3000 nM.

Test system: not listed separately
Test: Concentration to inhibit growth of v-src-transformed cells (SR-3Y1 cells) after 72 h exposure
Type: functional
Conditions: Rattus norvegicus, SR3Y1, 72 h
Procedure, shortened: as §1
`C[C@@H]1C[C@H]2O[C@@H]2\C=C/C=C/C(=N\O)Cc2c(Cl)c(O)cc(O)c2C(=O)O1` gave an IC50 of 26 nM.
Compound `C[C@@H]1C[C@H]2O[C@@H]2\C=C/C=C/C(=N\OCC(=O)N(CCO)CCO)Cc2c(Cl)c(O)cc(O)c2C(=O)O1` has an IC50 of 1100 nM.
With `COc1ccc(NC(=O)CO\N=C2/C=C/C=C\[C@H]3O[C@@H]3C[C@@H](C)OC(=O)c3c(O)cc(O)c(Cl)c3C2)cc1` the IC50 was 58 nM.
`C[C@@H]1C[C@H]2O[C@@H]2\C=C/C=C/C(=N\OCC(=O)NCC2CCCCC2)Cc2c(Cl)c(O)cc(O)c2C(=O)O1` gave an IC50 of 20 nM.
In the case of `C[C@@H]1C[C@H]2O[C@@H]2\C=C/C=C/C(=N\OCC(=O)N2CCCCC2)Cc2c(Cl)c(O)cc(O)c2C(=O)O1`, the IC50 is reported as 6.1 nM.
With `C[C@@H]1C[C@H]2O[C@@H]2\C=C/C=C/C(=N\OCC(=O)N2CCC(C(N)=O)CC2)Cc2c(Cl)c(O)cc(O)c2C(=O)O1` the IC50 was > 3000 nM.

Biological target: Proto-oncogene tyrosine-protein kinase Src (Rattus norvegicus, UniProt Q9WUD9)
Test: Inhibition of v-Src tyrosine kinase autophosphorylation in SR3Y1 cells after 15 hr exposure
Type: cell-based
Conditions: not given
Procedure, shortened: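 SR-3Y1 cells exposed to drug 15 h, lysed on ice 20 min in Tris pH 7.5 RIPA-type buffer with protease inhibitors and 1 mM vanadate. Equal-protein lysates run on SDS-PAGE, blotted with anti-phosphotyrosine antibody, HRP secondary, ECL detection. IC50 = concentration halving tyrosine phosphorylation.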
`C[C@@H]1C[C@H]2O[C@@H]2\C=C/C=C/C(=N\O)Cc2c(Cl)c(O)cc(O)c2C(=O)O1` showed an IC50 of 56 nM.
With `C[C@@H]1C[C@H]2O[C@@H]2\C=C/C=C/C(=N\OCC(=O)N(CCO)CCO)Cc2c(Cl)c(O)cc(O)c2C(=O)O1` the IC50 was > 1000 nM.
With `COc1ccc(NC(=O)CO\N=C2/C=C/C=C\[C@H]3O[C@@H]3C[C@@H](C)OC(=O)c3c(O)cc(O)c(Cl)c3C2)cc1` the IC50 was 390 nM.
In the case of `C[C@@H]1C[C@H]2O[C@@H]2\C=C/C=C/C(=N\OCC(=O)NCC2CCCCC2)Cc2c(Cl)c(O)cc(O)c2C(=O)O1`, the IC50 is reported as 17 nM.
Work on `C[C@@H]1C[C@H]2O[C@@H]2\C=C/C=C/C(=N\OCC(=O)N2CCCCC2)Cc2c(Cl)c(O)cc(O)c2C(=O)O1` yielded an IC50 of 25 nM.
